Experimental data published in publication PMC8603004 (EFSA Journal, 2021).
Marks after values point to notes of the source that are not given here.

Assays:
[1] = ADME in a lactating goat; type: in vivo
[2] = test system: dairy cows, beef cattle and sheep; conditions: 100 mg 3‐NOP/kg DMI; cited from earlier work
[3] = Third in vitro rumen fluid trial; conditions: for 3‐NOP concentration remaining after 16 h: 39°C
[4] = Second goat experiment, pre‐dosed 5 days; type: in vivo, lactating goat
[5] = test system: Holstein Friesian dairy cows; test: Three long‐term studies on enteric methane output; type: in vivo
[6] = Third in vitro rumen fluid trial; conditions: 39°C
[7] = test system: Syrian hamster embryo cells; test: Cell transformation assay; type: cell-based; conditions: 500 to 2,500 μg/mL, 7 days
Procedure, shortened: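 GLP in vitro transformation assay in Syrian hamster embryo cells, following the OECD draft proposal (2012). The test compound was given as a continuous 7-day treatment at six concentrations from 500 to 2,500 μg/mL, chosen from a dose-range finding test. The frequency of morphologically transformed colonies was scored against positive and vehicle controls.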

[8] = test system: ruminal microorganisms; test: In vitro ruminal fermentation; conditions: 3‐NOP added to the feed at different concentrations, three studies
Procedure, shortened: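 Rumen fermentation was simulated in a chemostat (RUSITEC) as continuous culture of ruminal microorganisms. Each of three studies included a control without additive and one or more groups with test compound added to the feed at differing concentrations.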

[9] = test system: human lymphoblastoid TK6 cells; test: In vitro micronucleus assay; conditions: with and without S9, up to 1,220 μg/mL
[10] = Second in vivo toxicokinetic study, metabolic profile in gut and plasma; set-up: species or system male Wistar rats
Procedure, shortened: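 Single oral dose of 500 mg/kg bw 14C-labelled test compound to male Wistar rats. One animal per time point was killed at 1, 2 and 3 h post-dose and blood was collected. Stomach, small intestine, caecum and colon contents were removed for total radioactivity. Metabolites were characterised by NMR and/or LC/MS.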

[11] = test system: Wistar Han rats; type: in vivo; conditions: males and females; effects on spermatogenesis and corpora lutea
[12] = test system: Salmonella Typhimurium (TA98, TA100, TA1535 and TA1537) and Escherichia coli WP2uvrA; test: Bacterial reverse mutation assays; type: cell-based; conditions: up to 5,000 μg/plate, with or without S9‐mix
[13] = Eye irritation study
[14] = test system: New Zealand White rabbits; test: Prenatal developmental toxicity study; conditions: rabbit, in vivo
[15] = test system: Holstein Friesian dairy cows; test: Dose‐range finding study in dairy cows; type: in vivo; conditions: group 10× (16 g 3‐NOP/day, 800 mg/kg complete feed) compared to the control
[16] = Third in vitro rumen fluid trial; conditions: 39°C; remark: listed apart in the source
[17] = Octanol–water partition coefficient; type: physicochemical
[18] = Acute inhalation test; type: in vivo, Wistar rats; conditions: Wistar, rat, in vivo, inhaled
[19] = test system: Wistar rats; test: Acute inhalation test; type: in vivo
[20] = Incubation of 14C‐3‐NOP in liver fractions; type: in vitro ADME, humans; conditions: human, liver S9 and liver cytosol
Procedure, shortened: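 14C-labelled test compound was incubated with or without NAD+ in liver S9, cytosol and microsomes from Sprague–Dawley rat, Wistar Han rat, Beagle dog and human. Aliquots were taken at several time points and the proteins precipitated. Supernatants were analysed by liquid scintillation counting and radio-HPLC, and half-life was derived from the time course.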

[21] = Overall NOAEL and health‐based guidance value
[22] = 3.28 mg/kg bw per day, two days labelled
[23] = study 1 WUR, 54 mg 3‐NOP/kg TMR DM intake
[24] = study 2 UK, 57 mg 3‐NOP/kg TMR DM intake
[25] = study 3 PSU, 61 mg 3‐NOP/kg TMR DM intake

For `O=[N+]([O-])OCCCO` [3‐NOP, propan‐1,3‐diol‐mononitrate], the “Milk radioactivity in the aqueous phase of milk” value ([1]; 0–8 h after the sixth day of administration) was 75.2%, the “Radioactivity excreted via faeces” value ([1]; 4.34 mg/kg bw per day, 7 days) was 1.9 % of total radioactivity appli and the “Radioactivity excreted via milk” value ([1]; 4.34 mg/kg bw per day, 7 days) was 6.42 % of total radioactivity appli. For the same compound, the “Radioactivity excreted via urine” value ([1]; 4.34 mg/kg bw per day, 7 days) was 3.5 % of total radioactivity appli, the “Radioactivity in the intestinal tract content” value ([1]; 4.34 mg/kg bw per day, 7 days) was 1.14 % of total radioactivity appli and the “Radioactivity remaining in the total edible tissues” value ([1]; 4.34 mg/kg bw per day, 7 days) was 4.98 % of total radioactivity appli. The Total radioactivity excreted ([1]; 4.34 mg/kg bw per day, 7 days) was 11.85%, the “Total recovery at sacrifice” value ([1]; 4.34 mg/kg bw per day, 7 days) was 17.97% and the “Milk radioactivity in the aqueous phase of milk” value ([1]; 8–24 h after the sixth day of administration) was 59.0%. For the same compound, the “Radioactive residues in plasma” value ([1]; 24 h after the first administration) was 0.61 mg 3‐NOP‐eq/kg, the “Radioactive residues in plasma” value ([1]; at sacrifice) was 3.72 mg 3‐NOP‐equivalents/kg and the “Nitrate esters in milk, not detectable (LOD)” value ([1]; milk collected 0–8 h post‐dose) was less than 0.82 mg 3‐NOP‐equivalent/kg. For the same compound, the “Nitrate esters in milk, not detectable (LOD)” value ([1]; milk collected 8–24 h post‐dose) was less than 0.43 mg 3‐NOP‐equivalent/kg, the “Plasma radioactivity non‐extractable in the protein precipitate” value ([1]; plasma collected at sacrifice) was “Eighty‐five” and the “Decrease of CH4” value [2] was “about 20%”. The “3‐NOP concentration remaining after 16 h” value ([3]; 1 mg/L, anaerobic, n = 6) was 0.9%, the “3‐NOP concentration remaining after 16 h” value ([3]; aerobic control, n = 2) was 39.4% and the “Radioactivity in the non‐dissolved fractions” value ([3]; sheep, goat and cow rumen fluids, 1 mg/L, 16 h at 39°C, anaerobic) was no more than 5.5%. The “Radioactivity excreted via faeces” value [4, 22] was 0.71 % of radioactivity totally app, the “Radioactivity excreted via milk” value [4, 22] was 4.48 % of radioactivity totally app and the “Radioactivity excreted via urine” value [4, 22] was 1.97 % of radioactivity totally app. For the same compound, the “Radioactivity in the intestinal tract content” value [4, 22] was 14.87 % of radioactivity totally app, the “Radioactivity remaining in the total edible tissues” value [4, 22] was 8.99 % of radioactivity totally app and the Total radioactivity excreted [4, 22] was 7.18%. The “Total recovery at sacrifice” value [4, 22] was 31.04%, the “Radioactive residues in plasma” value ([4]; 0.5 h after the first administration) was 2.31 mg 3‐NOP‐equivalents/kg and the “Plasma radioactivity associated with the plasma protein fraction” value ([4]; 0.5 h post‐dose) was 4.4%. The “Radioactivity in the aqueous phase of plasma” value ([4]; 0.5 h post‐dose) was 95.6%, the “Plasma radioactivity associated with the plasma protein fraction” value ([4]; 24 h post‐dose) was 89.4% and the “Radioactivity in the aqueous phase of plasma” value ([4]; 24 h post‐dose) was 10.6%. For the same compound, the “Nitrate esters in the aqueous phase of plasma, not detectable (LOD)” value ([4]; LOD ≤ 0.07) was less than 0.07 mg/kg, the “Nitrate esters in the aqueous milk fraction, not detectable (LOD)” value ([4]; LOD ≤ 0.21) was less than 0.21 mg/kg and the “Radioactive residues in plasma” value ([4]; at sacrifice) was 1.6 mg 3‐NOP‐equivalents/kg. For the same compound, the “Final BW” value [5, 23] was 668 kg, the Milk fat [5, 23] was 43.4 g/kg and the Milk protein [5, 23] was 36.3 ^* g/kg. For the same compound, the “TMR DM intake” value [5, 23] was 18.4 kg/day, the “kg EC milk/day” value [5, 23] was 25.7 kg EC milk/day and the “kg EC milk/kg DMI” value [5, 23] was 1.36 ^* kg EC milk/kg DMI. For the same compound, the kg milk/day [5, 23] was 24.5 kg milk/day, the “g CH4/kg EC milk” value ([5]; study 1 WUR, 54 mg 3‐NOP/kg TMR DM intake (control 17.1)) was 12.9 ^* (18.7) g CH4/kg EC milk and the “g CH4/kg DM intake” value ([5]; study 1 WUR, 54 mg 3‐NOP/kg TMR DM intake (control 22.4)) was 17.7 ^* (25.5) g CH4/kg DM intake. The “g CH4/day” value ([5]; study 1 WUR, 54 mg 3‐NOP/kg TMR DM intake, average over 15 weeks (control 423)) was 332 ^* (480) g CH4/day, the “Final BW” value [5, 24] was 721 kg and the Milk fat [5, 24] was 39.9 ^* g/kg. The Milk protein [5, 24] was 33.4 g/kg, the “TMR DM intake” value [5, 24] was 22.9 kg/day and the “kg EC milk/day” value [5, 24] was 35.0 ^* kg EC milk/day. The “kg EC milk/kg DMI” value [5, 24] was 1.53 kg EC milk/kg DMI, the kg milk/day [5, 24] was 36.0 kg milk/day and the “g H2/day” value ([5]; study 2 UK, 57 mg 3‐NOP/kg TMR DM intake (control 2.6)) was 10.6 ^* (2.4) g H2/day. For the same compound, the “g CH4/kg EC milk” value ([5]; study 2 UK, 57 mg 3‐NOP/kg TMR DM intake (control 12.3)) was 8.4 ^* (10.1) g CH4/kg EC milk, the “g CH4/kg DM intake” value ([5]; study 2 UK, 57 mg 3‐NOP/kg TMR DM intake (control 20.3)) was 13.5 ^* (16.7) g CH4/kg DM intake and the “g CH4/day” value ([5]; study 2 UK, 57 mg 3‐NOP/kg TMR DM intake (control 449)) was 292 ^* (400) g CH4/day. The “Final BW” value [5, 25] was 648 kg, the Milk fat [5, 25] was 40.2 ^* g/kg and the Milk protein [5, 25] was 31.5 g/kg. The “TMR DM intake” value [5, 25] was 25.7 kg/day, the “kg EC milk/day” value [5, 25] was 37.5 kg EC milk/day and the “kg EC milk/kg DMI” value [5, 25] was 1.47 kg EC milk/kg DMI. The kg milk/day [5, 25] was 38.2 kg milk/day, the “g H2/day” value ([5]; study 3 PSU, 61 mg 3‐NOP/kg TMR DM intake (control 0.5)) was 2.6 ^* (0.4) g H2/day and the “g CH4/kg EC milk” value ([5]; study 3 PSU, 61 mg 3‐NOP/kg TMR DM intake (control 11.2)) was 8.2 ^* (9.7) g CH4/kg EC milk. For the same compound, the “g CH4/kg DM intake” value ([5]; study 3 PSU, 61 mg 3‐NOP/kg TMR DM intake (control 16.7)) was 12.1 ^* (14.9) g CH4/kg DM intake, the “g CH4/day” value ([5]; study 3 PSU, 61 mg 3‐NOP/kg TMR DM intake (control 410)) was 308 ^* (403) g CH4/day and the “3‐NOP concentration remaining after 16 h” value ([6]; 1 mg/L, anaerobic, n = 6) was 1.0%. The “3‐NOP concentration remaining after 16 h” value ([6]; aerobic control, n = 2) was 31.9%, the Morphologically transformed colonies [7] was “No significant increase in the frequency of morphologically transformed colonies” and the “Methane output in vitro” value [8] was “reduces methane output significantly”. The “Micronuclei, overall result” value [9] was “weak increase in micronuclei”, the “Intact compound, share of radioactivity in small intestine content” value ([10]; 1 and 3 h after 500 mg/kg bw) was less than 4% and the “Intact compound, share of radioactivity in stomach content” value ([10]; 1 and 3 h after 500 mg/kg bw) was “more than 80%”. For the same compound, the Radioactivity in plasma ([10]; 1 h post‐dose) was 713 μg 3‐NOP‐eq/g, the Radioactivity in plasma ([10]; 2 h post‐dose) was 522 μg 3‐NOP‐eq/g and the Radioactivity in plasma ([10]; 3 h post‐dose) was 156 μg 3‐NOP‐eq/g. For the same compound, the Overall radioactivity recovered ([10]; after 1 h) was 88 % of the dose, the Overall radioactivity recovered ([10]; after 2 h) was 78 % of the dose and the Overall radioactivity recovered ([10]; after 3 h) was 58 % of the dose. The Radioactivity in urine ([10]; urine 0 to 2 h of one animal) was 13.7 % of the applied dose, the NOAEL [11] was 100 mg 3‐NOP/kg bw per day and the Revertant colonies [12] was “No increase in the mean number of revertant colonies”. The Eye irritation potential [13] was “eye irritant”, the “NOAEL for maternal and developmental toxicity” value [14] was “at least 450 mg/kg bw per day” and the Feed intake [15] was “significantly (p < 0.05) reduced”. For the same compound, the “3‐NOP concentration remaining after 16 h” value ([16]; 1 mg/L, anaerobic, n = 6) was 0.7%, the “3‐NOP concentration remaining after 16 h” value ([16]; aerobic control, n = 2) was 27.9% and the “log KOW” value [17] was 0.399. The LC50 at 4 h [18] was greater than 5 µg/mL, the Mortality ([19]; 1 and 5 mg/L) was “No mortality occurred” and the “Acute inhalation toxicity class according to the GHS” value ([19]; rat, in vivo) was “class 5”. For the same compound, the “No observed adverse effect concentration (NOAEC)” value ([19]; rat, in vivo) was “exceed 5 mg/L”, the half-life [20] was roughly 42 min and the “Health‐based guidance value (acceptable daily intake, ADI)” value ([21]; NOAEL 100 mg/kg bw per day, uncertainty factor of 100) was 1 mg 3‐NOP/kg bw per day. The “Overall NOAEL” value ([21]; subchronic toxicity studies in rats, mice and dogs) was 100 mg/kg bw per day.
